≈ marks a conversion by molar mass, not a printed value.
Experiments:
[1] = Selectivity index, ratio of CC50 for MDCK cells to IC50 for influenza virus type A H1N1; assay type: functional
How it was run: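 SI was computed as CC50/IC50. CC50 came from microscopic morphology scoring (0–4) of monolayers after 2–5 days at 37 °C. IC50 came from CPE scoring of cells infected at 100 TCID50/mL and treated with two-fold dilutions for 2–5 days at 37 °C. Both values were read from graphic plots.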

Influenza A virus = experiment: Antiviral activity against influenza virus type A H1N1 in MDCK cells assessed as inhibition of virus-induced cytopathic effect; assay type: functional, organism-based
How it was run: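 Two-fold serial dilutions were applied to cell monolayers, starting at the maximal noncytotoxic concentration. An equal volume of virus at 100 TCID50/mL was added, with an untreated infected control. Plates were held at 37 °C, humidified, for 2–5 days. CPE was scored 0–4 and expressed as percent of virus control. IC50 (µg/mL), the concentration halving CPE, was read from graphic plots.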

SMILES	Ratio CC50/IC50 [1]	CC50 (Influenza A virus) [µg/mL]	IC50 (Influenza A virus) [µg/mL]
C[C@@H]1O[C@@H](Oc2c(-c3ccc(O)cc3)oc3cc(O)cc(O)c3c2=O)[C@H](O)[C@H](O)[C@H]1O[C@@H]1O[C@H](CO)[C@@H](O)[C@H](O)[C@H]1O	<0.8	375 (≈ 631 µM)	> 500
NC(=O)c1ncn([C@@H]2O[C@H](CO)[C@@H](O)[C@H]2O)n1 [RIBAVIRIN]		> 125	62.5 (≈ 256 µM)
O=c1c(O[C@@H]2O[C@H](CO)[C@@H](O)[C@H](O)[C@H]2O[C@@H]2OC[C@@H](O)[C@H](O)[C@H]2O)c(-c2ccc(O)cc2)oc2cc(O)cc(O)c12	<0.5	46.9 (≈ 80.8 µM)	> 100
O=c1c(O[C@@H]2O[C@H](CO)[C@@H](O)[C@H](O)[C@H]2O)c(-c2ccc(O)cc2)oc2cc(O)cc(O)c12 [ASTRAGALIN]	16	392 (≈ 875 µM)	24.5 (≈ 54.6 µM)
O=c1c(O[C@@H]2O[C@H](CO)[C@H](O)[C@H](O)[C@H]2O)c(-c2ccc(O)cc2)oc2cc(O)cc(O)c12 [TRIFOLIN]	<0.7	215 (≈ 480 µM)	> 300
C[C@@H]1O[C@@H](OC[C@H]2O[C@@H](Oc3c(-c4ccc(O)c(O[C@@H]5O[C@H](CO)[C@@H](O)[C@H](O)[C@H]5O)c4)oc4cc(O)cc(O)c4c3=O)[C@H](O[C@@H]3OC[C@@H](O)[C@H](O)[C@H]3O)[C@@H](O)[C@@H]2O)[C@H](O)[C@H](O)[C@H]1O [AESCUFLAVOSIDE]	<1.1	108 (≈ 119 µM)	> 100
O=c1c(O[C@@H]2O[C@H](CO[C@@H]3O[C@H](CO)[C@@H](O)[C@H](O)[C@H]3O)[C@@H](O)[C@H](O)[C@H]2O[C@@H]2OC[C@@H](O)[C@H](O)[C@H]2O)c(-c2ccc(O)cc2)oc2cc(O)cc(O)c12	<1.1	107 (≈ 144 µM)	> 100
COc1ccc(-c2oc3cc(O)cc(O)c3c(=O)c2O[C@@H]2O[C@H](CO)[C@@H](O)[C@H](O)[C@H]2O[C@@H]2OC[C@@H](O)[C@H](O)[C@H]2O)cc1O[C@@H]1O[C@H](CO)[C@@H](O)[C@H](O)[C@H]1O [AESCUFLAVOSIDE A]	<0.6	322 (≈ 417 µM)	> 500
O=c1c(O[C@@H]2O[C@H](CO)[C@@H](O)[C@H](O)[C@H]2O[C@@H]2OC[C@@H](O)[C@H](O)[C@H]2O)c(-c2ccc(O)c(O[C@@H]3O[C@H](CO)[C@@H](O)[C@H](O)[C@H]3O)c2)oc2cc(O)cc(O)c12		> 322	> 500
O=c1c(O[C@@H]2O[C@H](CO)[C@@H](O)[C@H](O)[C@H]2O)c(-c2ccc(O)c(O)c2)oc2cc(O)cc(O)c12 [ISOQUERCETIN]		> 400	> 500
O=c1c(O[C@@H]2O[C@H](CO)[C@@H](O)[C@H](O)[C@H]2O[C@@H]2OC[C@@H](O)[C@H](O)[C@H]2O)c(-c2ccc(O)c(O)c2)oc2cc(O)cc(O)c12	<1	198 (≈ 331 µM)	> 200

Reference: ChEMBL document CHEMBL1151177, “Antiviral flavonoids from the seeds of Aesculus chinensis” (J Nat Prod, 2004)
